Active and inactive are the calls of the source. No cut-off for these calls is given here.
Legend:
Cavia porcellus [1] = species on record: Cavia porcellus; test: Positive ionotropic activity (0.1x10E 6 g/mL) was determined in guinea pig; no significant activity; assay type: functional, organism-based
Felis catus [2] = species on record: Felis catus; test: Effective dose in cat was determined; assay type: functional
Method in brief: (§1)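 Cats of either sex (3.0-4.5 kg) under chloralose anesthesia (70 mg/kg iv). Compounds were dissolved in propylene glycol (10 mg/mL stock), diluted in distilled water and injected iv via the femoral vein at 30, 100, 300, 500 and 1000 µg/kg, three animals per dose. Fall in mean arterial pressure (femoral artery transducer) was read at 10 min. ED20 was taken from log dose-response curves.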

Rattus norvegicus [3] = species on record: Rattus norvegicus; test: Difference in systolic blood pressure observed prior to the first application and 2 hr after the fifth application to spontaneously hypertensive rats (SHR); assay type: functional, Artery
Method in brief: (§2)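 Groups of six conscious male SH rats (Wistar-Okamoto origin, 250-300 g, 12-16 weeks; systolic pressure >160 mmHg) received 25 mg/kg po daily for 5 days as a 0.5% carboxymethylcellulose suspension, with vehicle controls. Systolic pressure was taken by tail-cuff after warming at 37-38 °C for 10 min, before the first dose and 2 h after each dose. Paired t test; only falls >15 mmHg with p < 0.05 were listed.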

Rattus norvegicus [4] = species on record: Rattus norvegicus; test: Difference in systolic blood pressure observed prior to the first application and 2 hr after the fifth application to spontaneously hypertensive rats(SHR); assay type: functional, Artery; method in brief: as §2
Rattus norvegicus [5] = species on record: Rattus norvegicus; test: Difference in systolic blood pressure observed prior to the first application and 2 hr after the fifth application to spontaneously hypertensive rats (SHR); NS denotes not significant; assay type: functional, organism-based; details: Artery
Rattus norvegicus [6] = test: Difference in systolic blood pressure observed prior to the first application and 2 hr after the fifth application at 5 mg/kg, po daily for 5 days to spontaneously hypertensive rats (SHR); assay type: functional, Artery
Method in brief: (§3)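 Male SH rats (Wistar-Okamoto derived, 250-300 g, 12-16 weeks old) with systolic pressure above 160 mmHg, in groups of six. The dose was given orally once daily for 5 days as a suspension in 0.5% carboxymethylcellulose, and a vehicle control group was run. Systolic pressure was read by tail-cuff after 10 min warming at 37-38 °C, before dosing and 2 h post-dose. Paired Student's t test.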

Felis catus [7] = test: Percent fall in blood pressure, 10 min after intravenous administration at doses 300 ug/kg in cat; assay type: functional; method in brief: as §1
Cavia porcellus [8] = species on record: Cavia porcellus; test: Positive ionotropic activity determined as effective concentration in guinea pig; Range 6.8*10e-7 to 1.75x10E-6M; assay type: functional, organism-based
Rattus norvegicus [9] = test: Difference in systolic blood pressure observed prior to the first application and 2 hr after the fifth application at 20 mg/kg, po daily for 5 days to spontaneously hypertensive rats (SHR); assay type: functional, Artery; method in brief: as §3
Rattus norvegicus [10] = test: Difference in systolic blood pressure observed prior to the first application and 2 hr after the fifth application at 10 mg/kg, po daily for 5 days to spontaneously hypertensive rats (SHR); assay type: functional, Artery; method in brief: as §3
Felis catus [11] = test: Percent fall in blood pressure, 10 min after intravenous administration at doses 500 ug/kg in cat; assay type: functional; method in brief: as §1

SMILES	Activity (Cavia porcellus [1])	ED20 (Felis catus [2]) [mg/kg]	Delta blood pressure (Rattus norvegicus [3]) [mmHg]	also measured
C=C[C@@]1(C)CC(=O)[C@]2(O)C3(C)[C@@H](O)CCC(C)(C)[C@@H]3C(O)C(OC(=O)OCC)[C@@]2(C)O1 (stereo not given in full)	no significant activity	> 0.5	0	–
CC(=O)OC1C(O)[C@H]2C(C)(C)CC[C@H](O)C2(C)[C@@]2(O)C(=O)C[C@](C)(C3CO3)O[C@]12C (stereo not given in full)	–	> 0.5	–	Delta blood pressure (Rattus norvegicus [4]): -22.67 mmHg
C=C[C@@]1(C)CC(=O)[C@]2(O)C3(C)[C@@H](O)CCC(C)(C)[C@@H]3C3OC(=O)OC3[C@@]2(C)O1 (stereo not given in full)	–	> 0.5	-24.67	–
C=C[C@@]1(C)CC(=O)[C@]2(O)C3(C)[C@@H](O)CCC(C)(C)[C@@H]3C(O)C(OC(C)=O)[C@@]2(C)O1 (stereo not given in full)	no significant activity	0.038	-26	–
C=C[C@@]1(C)CC(=O)[C@]2(O)C3(C)[C@@H](OC(=O)Nc4ccccc4)CCC(C)(C)[C@@H]3C(O)C(OC(C)=O)[C@@]2(C)O1 (stereo not given in full)	–	> 0.5	–	Delta blood pressure (Rattus norvegicus [5]): inactive
Nc1cc(N2CCCCC2)nc(N)[n+]1[O-] [MINOXIDIL]	no significant activity	> 0.5	–	Delta blood pressure (Rattus norvegicus [6]): -51.2 mmHg
C=C[C@@]1(C)CC(=O)[C@@]23OC(=O)O[C@H]4CCC(C)(C)[C@H](C5OC(=O)OC5[C@@]2(C)O1)C43C (stereo not given in full)	no significant activity	> 0.5	-23	–
C=C[C@@]1(C)CC(=O)[C@]2(O)C3(C)[C@@H](OCCN(CC)CC)CCC(C)(C)[C@@H]3C(OC(C)=O)C(O)[C@@]2(C)O1.Cl (stereo not given in full)	no significant activity	> 0.5	-26.7	–
C=C[C@@]1(C)CC(=O)[C@]2(O)C3(C)[C@@H](O)CCC(C)(C)[C@@H]3C(OC(C)=O)C(O)[C@@]2(C)O1 (stereo not given in full)	no significant activity	> 0.5	-28	Decrease in blood pressure (Felis catus [7]): 20%; EC50 (Cavia porcellus [8]): 1090 nM
CC[C@@]1(C)CC(=O)[C@]2(O)C3(C)[C@@H](O)CCC(C)(C)[C@@H]3C(O)C(OC(C)=O)[C@@]2(C)O1 (stereo not given in full)	–	> 0.5	–	Delta blood pressure (Rattus norvegicus [9]): -15.7 mmHg
CN1CCN(CC(O)[C@@]2(C)CC(=O)[C@]3(O)C4(C)[C@@H](O)CCC(C)(C)[C@@H]4C(O)C(O)[C@@]3(C)O2)CC1.Cl.Cl (stereo not given in full)	no significant activity	> 0.5	–	Delta blood pressure (Rattus norvegicus [5]): inactive
C=C[C@@]1(C)CC(=O)[C@]2(O)C3(C)[C@@H](OC(=O)C(C)(C)C)CCC(C)(C)[C@@H]3C(O)C(OC(=O)C(C)(C)C)[C@@]2(C)O1 (stereo not given in full)	–	> 0.5	–	Delta blood pressure (Rattus norvegicus [4]): 0 mmHg
C=C[C@@]1(C)C[C@H](O)[C@]2(O)C3(C)[C@@H](O)CCC(C)(C)[C@@H]3C(O)C(O)[C@@]2(C)O1 (stereo not given in full)	no significant activity	> 0.5	–	Delta blood pressure (Rattus norvegicus [10]): -19.3 mmHg
C=C[C@@]1(C)CC(=O)[C@]2(O)C3(C)[C@@H](O)CCC(C)(C)[C@@H]3C(O)C(OC(=O)N(CC)CC)[C@@]2(C)O1 (stereo not given in full)	no significant activity	> 0.5	0	–
C=C[C@@]1(C)CC(=O)[C@]2(O)C3(C)[C@@H](O)CCC(C)(C)[C@@H]3C(O)C(OC(=O)CCC)[C@@]2(C)O1 (stereo not given in full)	no significant activity	> 0.5	-19.7	–
C=C[C@@]1(C)CC(=O)[C@]2(O)C3(C)[C@@H](O)CCC(C)(C)[C@@H]3C(O)C(OC(=O)CC)[C@@]2(C)O1 (stereo not given in full)	–	> 0.5	-25.3	–
C=C[C@@]1(C)CC(=O)[C@]2(O)C3(C)[C@@H](O[Si](C)(C)C)CCC(C)(C)[C@@H]3C(O)C(OC(C)=O)[C@@]2(C)O1 (stereo not given in full)	–	> 0.5	–	Delta blood pressure (Rattus norvegicus [4]): 0 mmHg

SMILES	Activity (Cavia porcellus [1])	ED20 (Felis catus [2]) [mg/kg]	Delta blood pressure (Rattus norvegicus [3]) [mmHg]	also measured
C=C[C@@]1(C)CC(=O)[C@@]23OS(=O)O[C@H]4CCC(C)(C)[C@H](C(O)C(OC(C)=O)[C@@]2(C)O1)C43C (stereo not given in full)	no significant activity	> 0.5	–	Delta blood pressure (Rattus norvegicus [4]): -31 mmHg
C=C[C@@]1(C)CC(=O)[C@@]23OS(=O)O[C@H]4CCC(C)(C)[C@H](C5OS(=O)OC5[C@@]2(C)O1)C43C (stereo not given in full)	no significant activity	> 0.5	–	Delta blood pressure (Rattus norvegicus [4]): 0 mmHg
C=C[C@@]1(C)CC(=O)[C@]2(O)[C@@]3(C)[C@@H](O)CCC(C)(C)[C@@H]3[C@H](O)[C@H](O)[C@@]2(C)O1	no significant activity	> 0.5	-24.6	Decrease in blood pressure (Felis catus [11]): 20%
C=C[C@@]1(C)CC(=O)[C@]2(O)C3(C)[C@@H](OCc4ccccc4)CCC(C)(C)[C@@H]3C(O)C(OC(=O)C(C)(C)Br)[C@@]2(C)O1 (stereo not given in full)	–	> 0.5	–	Delta blood pressure (Rattus norvegicus [4]): 0 mmHg
C=C[C@@]1(C)CC(=O)[C@]2(O)C3(C)[C@@H](OC)CCC(C)(C)[C@@H]3C(OC(C)=O)C(O)[C@@]2(C)O1 (stereo not given in full)	no significant activity	> 0.5	-25.3	–
C=C[C@@]1(C)CC(=O)[C@]2(O)C3(C)[C@@H](O)CCC(C)(C)[C@@H]3C(O)C(OC=O)[C@@]2(C)O1 (stereo not given in full)	no significant activity	> 0.5	-23.7	–
CC(=O)OC1C(O)[C@H]2C(C)(C)CC[C@H](O)C2(C)[C@@]2(O)C(=O)C[C@](C)(C=O)O[C@]12C (stereo not given in full)	–	> 0.5	–	Delta blood pressure (Rattus norvegicus [4]): -22 mmHg
C=C[C@@]1(C)CC(=O)[C@]2(O)C3(C)[C@@H](O)CCC(C)(C)[C@@H]3C(O)C(OS(=O)(=O)c3ccc(C)cc3)[C@@]2(C)O1 (stereo not given in full)	no significant activity	> 0.5	–	Delta blood pressure (Rattus norvegicus [4]): -27.3 mmHg
C=C[C@@]1(C)CC(=O)[C@@]23OC(=O)O[C@H]4CCC(C)(C)[C@H](C(O)C(OC(C)=O)[C@@]2(C)O1)C43C (stereo not given in full)	no significant activity	> 0.5	-16.7	–
C=C[C@@]1(C)CC(=O)[C@]2(O)C3(C)C(O)CCC(C)(C)[C@@H]3C(OC(C)=O)C(OC(C)=O)[C@@]2(C)O1 (stereo not given in full)	no significant activity	> 0.5	-24.3	–
C=C[C@@]1(C)C[C@H](O)[C@]2(O)C3(C)[C@@H](O)CCC(C)(C)[C@@H]3C(O)C(OC(C)=O)[C@@]2(C)O1 (stereo not given in full)	–	> 0.5	0	–
C=C[C@@]1(C)CC(=O)[C@@H]2C3(C)CCCC(C)(C)[C@@H]3C(O)C(OC(C)=O)[C@@]2(C)O1 (stereo not given in full)	no significant activity	> 0.5	0	–
C=C[C@@]1(C)CC(=O)[C@]2(O)C3(C)[C@@H](O)CCC(C)(C)[C@@H]3C(OC(C)=O)C(OC(=O)CC)[C@@]2(C)O1 (stereo not given in full)	–	> 0.5	0	–
C=C[C@@]1(C)CC(=O)[C@]2(O)C3(C)C(=O)CCC(C)(C)[C@@H]3C(O)C(OC(C)=O)[C@@]2(C)O1 (stereo not given in full)	no significant activity	> 0.5	0	–
C=C[C@@]1(C)CC(=O)[C@]2(O)C3(C)[C@@H](O)CCC(C)(C)[C@@H]3C(OC(=O)CC)C(O)[C@@]2(C)O1 (stereo not given in full)	–	> 0.5	–	Delta blood pressure (Rattus norvegicus [9]): -26.33 mmHg
C=C[C@@]1(C)CC(=O)[C@]2(O)C3(C)[C@@H](OC)CCC(C)(C)[C@@H]3C(O)C(OC(C)=O)[C@@]2(C)O1 (stereo not given in full)	no significant activity	> 0.5	0	–
